Results on 4 compounds are retold here after ChEMBL document CHEMBL4024753, “Lipoyl-Homotaurine Derivative (ADM_12) Reverts Oxaliplatin-Induced Neuropathy and Reduces Cancer Cells Malignancy by Inhibiting Carbonic Anhydrase IX (CAIX)” (J Med Chem, 2017).

One assay has as its system Astrocyte. Nature of the assay: Antioxidant activity in Sprague-Dawley rat primary cortical astrocytes assessed as inhibition of OXA-induced superoxide radical anion at 100 uM after 4 hrs by cytochrome C assay relative to control. Type of assay: functional. A digest of the protocol:
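Primary rat cortical astrocytes (5 × 10^5 cells/well) exposed to 100 μM oxaliplatin for 4 h, with or without co-incubated compound. Superoxide measured by cytochrome C assay. Absorbance in the presence of SOD subtracted as nonspecific. Mean ± SEM of three experiments versus untreated culture.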

Another assay has as its system Rattus norvegicus. Nature of the assay: Antihyperalgesic activity in OXA-induced neuropathic pain Sprague-Dawley rat model assessed as reduction in response to noxious mechanical stimulus at 30 mg/kg, po after 15 to 75 mins on day 21 post induction. Type of assay: functional, organism-based. Summed up: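 Male Sprague-Dawley rats (200-250 g) given oxaliplatin 2.4 mg kg−1 ip daily in 0.5% glucose solution. On day 21, single po dose of test agent in 1% CMC vehicle. Paw-pressure test (noxious mechanical stimulus, weight tolerated) repeated over time after dosing. 12 rats per group from two experimental sets, mean ± SEM.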

Assay [1] is described as follows: Antioxidant activity of compound assessed as reduction in ipoxanthine/xanthine oxidase-induced superoxide anion level after 30 mins by nitro blue tetrazolium-based spectrophotometric assay. The assay is classed as functional. Summed up: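 Cell-free test with superoxide generated by a hypoxanthine–xanthine oxidase system. Nitro blue tetrazolium […] read after 30 min without or with increasing compound concentrations (up to 1000 μM).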

For a further assay, the target named is Carbonic anhydrase 12 (Homo sapiens, UniProt O43570). The experiment in a line: Inhibition of human carbonic anhydrase 12 incubated for 15 mins prior to testing by stopped flow CO2 hydrase assay.
Carbonic anhydrase 12, sequence (O43570 whole entry): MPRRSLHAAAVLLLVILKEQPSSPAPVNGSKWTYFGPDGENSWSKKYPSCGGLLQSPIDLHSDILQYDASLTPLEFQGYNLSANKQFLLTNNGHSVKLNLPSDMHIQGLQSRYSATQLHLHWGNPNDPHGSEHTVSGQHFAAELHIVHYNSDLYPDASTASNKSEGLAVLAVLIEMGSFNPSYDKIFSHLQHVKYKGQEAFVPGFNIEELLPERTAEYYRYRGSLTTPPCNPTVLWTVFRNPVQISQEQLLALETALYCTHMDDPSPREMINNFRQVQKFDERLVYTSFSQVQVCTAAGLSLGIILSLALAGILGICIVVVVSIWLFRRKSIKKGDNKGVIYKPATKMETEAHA
For assay [2], the target named is T1, Carbonic anhydrase 9 (Homo sapiens, UniProt Q16790). The experiment in a line: Inhibition of human carbonic anhydrase 9 incubated for 15 mins prior to testing by stopped flow CO2 hydrase assay.
Assay [3] concerns the target Transient receptor potential cation channel subfamily A member 1 (Homo sapiens) (UniProt O75762). Nature of the assay: Inhibition of oxaliplatin activated TRPA1 (unknown origin) expressed in CHO cells assessed as reduction in channel evoked current at 30 uM by Patch-clamp method. Type of assay: cell-based. Summed up:
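CHO cells transiently transfected with wild-type TRPA1, EGFP as transfection marker. Whole-cell patch clamp 48−72 h after transfection. Voltage ramps read at +50 and −50 mV. Currents evoked by 50 μM oxaliplatin, then compound applied. n = 5 cells, unpaired Student's t test.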

The target in assay [4] is T1, Carbonic anhydrase 9. Particulars: 100 uM.
In assay [5] the test system is HT-29. Nature of the assay: Synergistic antiproliferative activity against human HT-29 cells assessed as cell viability at 100 uM after 24 hrs in presence of 300 uM oxaliplatin by MTT assay relative to control. Type of assay: functional. Summed up: (§1)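 HT-29 cells co-treated 24 h with compound at 100 μM plus oxaliplatin (1, 10, 30, 100 or 300 μM). Viability by MTT as % viable cells versus untreated control. Compared to control and to compound alone.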

Assay [6] has as its target T1, Carbonic anhydrase 9. The note with it: 100 uM. The source holds these as a separate data set.
Assay [7] has as its system HT-29. The experiment in a line: Antiproliferative activity against human HT-29 cells assessed as cell viability at 100 uM after 24 hrs by MTT assay relative to control. Particulars: HT-29, 24 h, read-out: Activity. Type of assay: functional. Summed up: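 HT-29 human colon cancer cells incubated 24 h with compound (range 1−300 μM). Viability by MTT, expressed as % viable cells relative to untreated control.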

In assay [8] the target is T1, Carbonic anhydrase 9. The note with it: 100 uM. The source holds these as a separate data set.
Assay [9] concerns HT-29. Nature of the assay: Synergistic antiproliferative activity against human HT-29 cells assessed as cell viability at 100 uM after 24 hrs in presence of 30 uM oxaliplatin by MTT assay relative to control. The assay is classed as functional. A digest of the protocol:
as §1

The target in assay [10] is T1, Carbonic anhydrase 9. Particulars: 100 uM. The source holds these as a separate data set.
Assay [11] deals with T1, Carbonic anhydrase 9. The note with it: 100 uM. This is another data set of the same source.
The test system of assay [12] is HT-29. Nature of the assay: Synergistic antiproliferative activity against human HT-29 cells assessed as cell viability at 100 uM after 24 hrs in presence of 1 uM oxaliplatin by MTT assay relative to control. Type of assay: functional. Summed up:
as §1

Assay [13] has as its target Macrophage metalloelastase (Homo sapiens, UniProt P39900). The experiment in a line: Binding affinity to human 15N-labeled MMP-12 catalytic domain (G106 to G263 residues) expressed in Escherichia coli BL21 Gold by 1H […] NMR method. Summed up: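 2D 1H−15N HSQC spectra of the MMP-12 catalytic domain titrated with ligand (up to 3.3 mM). Kd derived by fitting chemical shift variations of residues.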

The subject of assay [14] is HT-29. The experiment in a line: Synergistic antiproliferative activity against human HT-29 cells assessed as cell viability at 100 uM after 24 hrs in presence of 10 uM oxaliplatin by MTT assay relative to control. Type of assay: functional. A digest of the protocol:
as §1

In assay [15] the test system is HT-29. The experiment in a line: Synergistic antiproliferative activity against human HT-29 cells assessed as cell viability at 100 uM after 24 hrs in presence of 100 uM oxaliplatin by MTT assay relative to control. Type of assay: functional. The note with it: HT-29, 24 h, read-out: Activity. Summed up: as §1
Assay [16] concerns the target T1, Carbonic anhydrase 9. Particulars: 100 uM. This is another data set of the same source.
Assay [17] addresses T1, Carbonic anhydrase 9. Particulars: 100 uM. The source holds these as a separate data set.
Assay [18] has as its system HT-29. Nature of the assay: Cytotoxicity against human HT-29 cells assessed as mortality at 1 to 300 uM after 24 hrs by MTT assay relative to control. Type of assay: functional. Summed up: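 Human colon cancer HT-29 cells incubated with increasing concentrations (1−300 μM) for 24 h; viability read by MTT test and expressed as % of viable cells relative to untreated control.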

Each structure is given as a SMILES string. Active and inactive are the calls of the source. The calls are words filed in the database; no cut-off is given here.

Transient receptor potential cation channel subfamily A member 1 (Homo sapiens), sequence (O75762 whole entry): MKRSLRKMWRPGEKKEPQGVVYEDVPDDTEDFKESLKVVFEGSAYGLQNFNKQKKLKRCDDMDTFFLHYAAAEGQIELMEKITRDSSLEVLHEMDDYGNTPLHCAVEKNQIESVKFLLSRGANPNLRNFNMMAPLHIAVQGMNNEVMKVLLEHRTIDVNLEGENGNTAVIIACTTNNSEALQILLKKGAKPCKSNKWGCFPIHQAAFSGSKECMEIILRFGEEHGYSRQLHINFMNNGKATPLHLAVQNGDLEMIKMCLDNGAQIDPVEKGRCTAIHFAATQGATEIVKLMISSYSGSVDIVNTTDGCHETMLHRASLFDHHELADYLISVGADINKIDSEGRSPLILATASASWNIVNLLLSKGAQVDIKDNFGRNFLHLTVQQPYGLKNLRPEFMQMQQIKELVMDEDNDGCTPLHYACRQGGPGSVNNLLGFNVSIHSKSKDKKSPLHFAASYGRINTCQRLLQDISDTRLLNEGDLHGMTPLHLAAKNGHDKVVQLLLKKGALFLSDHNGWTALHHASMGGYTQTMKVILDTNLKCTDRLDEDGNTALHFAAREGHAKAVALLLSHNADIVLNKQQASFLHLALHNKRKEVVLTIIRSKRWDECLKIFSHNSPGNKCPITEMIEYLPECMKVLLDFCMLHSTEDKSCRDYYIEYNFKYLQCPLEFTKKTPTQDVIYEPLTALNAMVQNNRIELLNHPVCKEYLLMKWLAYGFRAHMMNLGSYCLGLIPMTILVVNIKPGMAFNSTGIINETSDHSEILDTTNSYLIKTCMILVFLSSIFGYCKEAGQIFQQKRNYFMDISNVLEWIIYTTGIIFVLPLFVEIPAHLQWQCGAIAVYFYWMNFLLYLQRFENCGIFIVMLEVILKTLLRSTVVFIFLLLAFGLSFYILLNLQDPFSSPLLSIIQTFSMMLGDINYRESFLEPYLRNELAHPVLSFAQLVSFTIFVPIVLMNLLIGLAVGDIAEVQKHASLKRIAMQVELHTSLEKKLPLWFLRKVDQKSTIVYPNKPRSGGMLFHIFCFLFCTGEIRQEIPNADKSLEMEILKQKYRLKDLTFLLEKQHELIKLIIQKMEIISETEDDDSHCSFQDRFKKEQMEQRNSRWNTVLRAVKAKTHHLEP
Macrophage metalloelastase, sequence (P39900 whole entry, the tested form may be a part): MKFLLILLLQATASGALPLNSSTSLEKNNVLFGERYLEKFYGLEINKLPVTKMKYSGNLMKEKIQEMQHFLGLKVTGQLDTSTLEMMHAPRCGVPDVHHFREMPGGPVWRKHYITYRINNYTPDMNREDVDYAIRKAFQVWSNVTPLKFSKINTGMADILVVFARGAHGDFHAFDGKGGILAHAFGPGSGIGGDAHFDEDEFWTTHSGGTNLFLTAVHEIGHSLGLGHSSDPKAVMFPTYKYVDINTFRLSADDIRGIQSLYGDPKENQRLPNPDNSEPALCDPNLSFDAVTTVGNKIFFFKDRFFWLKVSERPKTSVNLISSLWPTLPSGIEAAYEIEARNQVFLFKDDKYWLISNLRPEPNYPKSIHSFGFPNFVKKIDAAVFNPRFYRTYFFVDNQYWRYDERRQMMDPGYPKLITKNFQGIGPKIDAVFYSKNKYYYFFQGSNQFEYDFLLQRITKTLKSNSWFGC

For `O=C(CCCCC1CCSS1)NCCCCS(=O)(=O)O` (centres undefined), the inhibition at 100 µM in the assay with Astrocyte was 75%. Also, the outcome in the assay on Rattus norvegicus was Active. In [1], the Activity result was “Dose-dependent effect”.

With `O=S(=O)(O)/C=C/c1cc(Br)ccc1O`, the Ki amounted to 4.51 µM at Carbonic anhydrase 12 and 6.83 µM at Carbonic anhydrase 9 [2].

Consider `O=C(CCCCC1CCSS1)NCCCS(=O)(=O)[O-].[Na+]` (centres undefined), for which the inhibition entry (in assay [3]; on Carbonic anhydrase 9 [4]; at Carbonic anhydrase 9 [6]; on Carbonic anhydrase 9 [8]; on Carbonic anhydrase 9 [10]; at Carbonic anhydrase 9 [11]) was “Active” each time. Further, the inhibition result at Carbonic anhydrase 9 [16] and at Carbonic anhydrase 9 [17] was “Active” in each case. Besides, the Ki at Carbonic anhydrase 12 is 0.727 µM; at Carbonic anhydrase 9 [2], 0.654 µM. The inhibition at 100 µM in the assay on Astrocyte is 75%. Moreover, the Activity in the assay with HT-29 [5] was 48.1%; with HT-29 [9], 71.4%; with HT-29 [12], 74.6%; with HT-29 [14], 78.6%; in assay [1], “Dose-dependent effect”. Moreover, the outcome in the assay on Rattus norvegicus was Active. Moreover, the viability at 100 µM in the assay with HT-29 [7] came to 81.3%; in the assay on HT-29 [15], 67.4%. The same compound returned a Kd in assay [13] of 875 µM. Moreover, the mortality in the assay on HT-29 [18] amounted to 20%.

Turning to `O=C(CCCCC1CCSS1)NCCS(=O)(=O)O` (centres undefined), in the assay with Astrocyte, the inhibition at 100 µM came to 75%. Moreover, the result in the assay with Rattus norvegicus was Active. Besides, the Activity result in [1] is “Dose-dependent effect”.
